Measurements taken from ChEMBL document CHEMBL5038582, “Adamantyl Isothiocyanates as Mutant p53 Rescuing Agents and Their Structure-Activity Relationships” (J Med Chem, 2021).
Active and inactive are the calls of the source. No cut-off for these calls is given here.

What was measured:
MDA-MB-231 = assay: Induction of apoptosis in human MDA-MB-231 cells expressing p53 R280K mutant assessed increase in number of Annexin-V stained cells at 6 to 12 uM incubated for 24 hrs by AnnexinV-FITC and PI staining based flow cytometry; type: functional, cell-based; details: dose 6-12 µM
In short: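 24 h treatment, DMSO control. Cells scraped, washed in PBS, then given fluorochrome-conjugated Annexin V for 15 min at RT in the dark, followed by PI (0.1 µg/ml) in binding buffer. Read by flow cytometry on LSRFortessa. Annexin V-positive cells expressed relative to the DMSO control.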

[1] = Octanol-water partition coefficient, logP of the compound by HPLC-MS analysis; type: physicochemical; details: 18 h
In short: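 Compound (10 µL of 10 mM DMSO stock) added to 0.5 mL octanol plus 0.5 mL sodium phosphate buffer pH 7.4. Stirred 18 h, centrifuged 2 h at 3600 rpm. Concentration in each phase measured by LC-MS on a C18 column.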

MDA-MB-468 = assay: Antiproliferative activity against human MDA-MB-468 cells transfected with p53 siRNA assessed as inhibition of cell growth at 5 to 25 uM measured after 24 hrs by WST-1 assay; type: functional, cell-based; details: dose 5-25 µM
In short: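 MDA-MB-468 cells plated at 50-60% confluence 24 h before transfection. p53 SMARTpool or non-specific siRNA (0.430 nmol) given with Lipofectamine 2000 in Opti-MEM for 5 h, repeated after 24 h. Drug or DMSO added 72 h after the first transfection. Proliferation read by WST-1, % of DMSO control.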

[2] = system: Cellular tumor antigen p53 (Homo sapiens), P04637 [R273H]; assay: Reactivation of transactivation function to p53 R273H mutant in human MDA-MB-468 cells assessed as ATM activation by measuring increase in phosphorylation of ATM at serine 1981 residue at 6 uM measured after 24 hrs by immunoblot analysis; type: cell-based; details: filed as activator
In short: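 DMSO or 6 µM for 24 h. 250 µg of lysate run on 4-12% SDS-PAGE, blot probed with anti-pATM Ser1981 (1:500), then anti-mouse HRP secondary with ECL detection. GAPDH reprobe as control. Triplicate experiments.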

[Se]=C=NCCC12CC3CC(CC(C3)C1)C2
Activity (MDA-MB-231): Active | logP [1]: 4.05

S=C=NCCCC12CC3CC(CC(C3)C1)C2
Activity (MDA-MB-468): inactive | Activity [2]: Active
